Source: PubChem
Only some compounds are listed: those with a hit (about 4.9% of all), similar ones and a draw of the others.
STAT3 act: activators of IL-6 induced STAT3 signaling; U3A cells, IL-6 STAT3-luciferase reporter, luminescence; 100% = signal with IL-6 EC80 alone; activation (% of control), % at 5.6 µM; actives 0.91% (n = 190,000); AID 871;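 active = activation above the screen-wide mean of compound activation plus 3 SD, cut at about 130% in these data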
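Material: human STAT1-deficient U3A cells with stable STAT3-luciferase reporter / Probe or stimulus: IL-6 stimulus at 33 ng/mL final / Schedule: 1 h compound pre-exposure, 6 h IL-6 stimulation, 37 °C / Technique: luminescence / Read-out basis: percent of IL-6-only median luminescence / Control set: IL-6-only high control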
APP 5'UTR act: activates APP 5'UTR luciferase reporter | SH-SY5Y APP 5'UTR luciferase reporter, luminescence; zero percent = DMSO vehicle wells | activation, % at 2 µM | actives 1% (n = 190,000) | AID 1276;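 active = activation above a set limit, based on mean plus 3 SD of controls, cut at about 140% in these data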
NF-kB neuron act: compounds increasing NF-kB expression in human neuronal cells; NF-kB reporter expression; stronger effect = higher value; fold change at 12.5 µM; actives 1.6% (n = 190,000); AID 1239; in the data active = fold change above about 3.3
STAT3 inh-1: STAT3 signaling inhibition | U3A cells, IL-6 STAT3-luciferase reporter, luminescence; host cell line lacks STAT1 | inhibition, % at 5.5 µM | actives 0.89% (n = 190,000) | AID 862;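 active = inhibition above the mean inhibition across all screened compounds plus 3 SD, cut at about 44% in these data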
STAT1 inh: reduces IFN-gamma driven STAT1 reporter signal | actives 0.35% (n = 200,000) | NIH 3T3 STAT1-luciferase reporter, luminescence | inhibition, % at 5.5 µM;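 active = inhibition above a set limit, the mean inhibition across all tested compounds plus 3 SD, cut at about 34% in these data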
STAT1 activator: STAT1 signaling activation. NIH 3T3 STAT1-luciferase reporter, IFN-gamma, luminescence; 100% = IFN-gamma alone, no compound. activation (% of control), % at 5.5 µM. actives 2.6% (n = 200,000). AID 932;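 active = activation above the screen-wide mean activation plus 3 SD, cut at about 130% in these data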
STAT3 inh-2: STAT3 inhibition, confirmation assay; actives 45% (n = 1,200); AID 1265; U3A cells, IL-6 STAT3 luciferase reporter, luminescence; cell line lacks STAT1; shares compounds with STAT3 inh-1; inhibition, % at 5.7 µM;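 active = inhibition above the hit cutoff computed for the primary STAT3 screen, cut at about 44% in these data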
NFkB inh 2: counter-screen for STAT3 inhibitors: NF-kappaB inhibition; AID 1308; HEK293T NF-kB luciferase reporter, TNF-alpha induced; actives 36% (n = 1,200); inhibition, % at 5.7 µM; shares compounds with STAT3 inh-1;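 active = inhibition above the mean of solvent-only control wells plus 3 SD, cutoff set per campaign, cut at about 13% in these data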
STAT1 inh STAT3c: STAT1 inhibition in STAT3 inhibitor counter-screen | NIH 3T3 STAT1-luciferase reporter, IFN-gamma induced, luminescence | actives 27% (n = 1,200) | inhibition, % at 5.7 µM | shares compounds with STAT3 inh-1;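 active = inhibition above the mean plus 3 SD of solvent-only control wells, limit set per screening run, cut at about 16% in these data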
Hits are given with their value; n = inactive; x = no result shown.

SMILES | STAT3 act | APP 5'UTR act | NF-kB neuron act | STAT3 inh-1 | STAT1 inh | STAT1 activator | STAT3 inh-2 | NFkB inh 2 | STAT1 inh STAT3c
COc1ccc(CC(=O)Nc2ccccc2C(=O)N2CCOCC2)cc1 | n | n | n | n | n | n | x | x | x
O=[N+]([O-])c1ccc2ccn(C3OCC(O)C(O)C3O)c2c1 (stereo not drawn) | n | n | n | n | n | n | x | x | x
CCN(C(=O)c1ccc(C(C)(C)C)cc1)c1nnc(Cn2nnc3ccccc32)s1 | n | n | n | 86 | n | n | 85 | 31 | n
c1cc(-c2noc(CC3CCCCC3)n2)ccn1 | n | n | n | n | n | n | x | x | x
CC(=O)Nc1ccc(-n2nnnc2SCC(=O)NCc2cccs2)cc1 | n | n | n | n | n | n | x | x | x
CCc1ccc(-n2c(C)nc3cc(C(=O)NCc4cccnc4)ccc32)cc1 | n | n | n | n | n | n | x | x | x
COc1ccc(N(C(C)C(=O)N2CCC(Cc3ccccc3)CC2)S(C)(=O)=O)cc1 (stereo not drawn) | n | n | n | 50 | n | n | 46 | n | 21
Cc1nc2ccc(-c3nc4ccccc4[nH]3)cc2[nH]1 | n | 155 | 3.5 | 46 | n | n | n | n | n
CN(C)c1ccc(/C=C2\CCC/C(=C\c3ccccc3)C2=O)cc1 | n | n | n | n | n | n | x | x | x
CCN1CCN(/C=N/c2nc3c(s2)CCCC3)CC1 | n | n | n | 52 | n | n | n | n | n
CCCc1c(C)c2cccc(C)c2[nH]c1=O | n | n | n | n | n | n | x | x | x
CC(=O)c1c(C)[nH]c(C(=O)CSc2nc3ccccc3n2C)c1C | n | n | n | 50 | n | n | n | n | n
O=c1oc(-c2ccccc2NS(=O)(=O)c2ccc3ccccc3c2)nc2ccccc12 | n | n | n | n | n | n | x | x | x
Cc1cc(C(=O)CSc2nnc(N)s2)c(C)n1Cc1ccco1 | n | 235 | 4.1 | 46 | n | n | n | n | n
CC1CCCC(NC(=S)NC(=O)c2ccccc2Br)C1C (stereo not drawn) | n | n | n | n | n | n | x | x | x
CCOC(=O)/C(=N/Nc1ccccc1)Sc1nnc(CCc2ccccc2)n1-c1ccccc1 | n | n | n | n | n | n | x | x | x
C=CCNC(=O)C1CC1(c1ccccc1)c1ccccc1 (stereo not drawn) | n | n | n | n | n | n | x | x | x
Cc1ccc(NC(=O)COc2ccccc2[N+](=O)[O-])nc1 | n | n | 5.5 | 51 | n | n | n | n | n
CCc1c(C)c2ccc(OCC(=O)N(C)C)c(C)c2oc1=O | n | n | n | n | n | n | x | x | x
CCC(C)n1c(OC)nc2c1c(=O)n(C)c(=O)n2C (stereo not drawn) | n | n | n | n | n | n | x | x | x
O=C(CN(c1ccccn1)S(=O)(=O)c1ccccc1)N/N=C/c1cccc([N+](=O)[O-])c1 | n | n | n | n | n | n | x | x | x
COc1c(C)cc(NC(=O)c2ccc3c(c2)NC(=O)CO3)cc1C | n | n | n | 45 | n | n | n | n | n
Cc1cc(C(=O)CSc2nc3ccccc3c(=O)n2C)c(C)n1Cc1ccc2c(c1)OCO2 | n | n | n | 58 | n | n | 76 | 28 | 25
c1ccc2c(c1)OCC(CNc1ncnc3sccc13)O2 (stereo not drawn) | n | n | n | 84 | n | n | 87 | 32 | 20
O=c1[nH]c(CSc2ccccn2)nc2c1oc1ccccc12 | n | n | n | 71 | n | n | n | n | n
O=C(Nc1ccc2c(c1)OCO2)c1ccc(N2CCCC2)c([N+](=O)[O-])c1 | n | n | n | n | n | n | x | x | x
Cc1nc2sc(-c3ccccc3)cc2c(=O)[nH]1 | n | 157 | 3.5 | 69 | n | n | n | n | n
Brc1cccc(-c2nc(-c3ccncc3)no2)c1 | n | n | n | n | n | n | x | x | x
COC(=O)c1ccc(CN2CCN(CC=C(C)C)C(CCO)C2)cc1 (stereo not drawn) | n | n | n | n | n | n | x | x | x
